Measured values published in ChEMBL document CHEMBL4304834, “3-Amino-chromanes and Tetrahydroquinolines as Selective 5-HT2B, 5-HT7, or σ1 Receptor Ligands” (ACS Med Chem Lett, 2019).

Key:
Homo sapiens [1] = species: Homo sapiens; assay: Selectivity index, ratio of Ki for human recombinant adrenergic Alpha1D receptor to human recombinant sigma1 receptor
Method in brief: (§1)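 Both Ki values in each ratio come from NIMH Psychoactive Drug Screening Program radioligand binding. […] Other targets were given full binding curves, measured in triplicate, and Ki was taken from a sigmoidal curve fit. Some values were repeated in duplicate or triplicate independent experiments.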

Homo sapiens [2] = species: Homo sapiens; assay: Selectivity index, ratio of Ki for human recombinant DAT receptor to Ki for human recombinant sigma1 receptor
Homo sapiens [3] = species: Homo sapiens; assay: Selectivity index, ratio of Ki for human recombinant histamine H1 receptor to Ki for human recombinant sigma1 receptor; method in brief: as §1
Homo sapiens [4] = species: Homo sapiens; assay: Selectivity index, ratio of Ki for human recombinant Muscarinic acetylcholine M5 receptor to Ki for human recombinant sigma1 receptor; method in brief: as §1
[5] = biological target: 5-hydroxytryptamine receptor 5A (Homo sapiens, UniProt P47898); assay: Displacement of [3H]-LSD from human recombinant 5-HT5A receptor expressed in Flp-In CHO cells at 10 uM after 90 mins by microbeta scintillation counting method relative to control; format: cell-based
Sequence of 5-hydroxytryptamine receptor 5A (P47898 whole entry): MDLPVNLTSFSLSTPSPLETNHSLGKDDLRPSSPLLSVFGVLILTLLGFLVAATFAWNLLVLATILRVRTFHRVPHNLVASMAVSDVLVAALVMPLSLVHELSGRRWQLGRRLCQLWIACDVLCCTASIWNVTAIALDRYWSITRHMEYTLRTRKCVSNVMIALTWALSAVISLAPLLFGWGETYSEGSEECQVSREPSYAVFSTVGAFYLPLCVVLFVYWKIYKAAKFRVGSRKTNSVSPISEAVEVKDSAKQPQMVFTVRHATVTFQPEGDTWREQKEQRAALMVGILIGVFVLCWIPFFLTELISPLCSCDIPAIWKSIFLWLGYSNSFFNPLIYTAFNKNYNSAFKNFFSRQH
Method in brief: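 Radioligand binding run by the NIMH Psychoactive Drug Screening Program. […] Otherwise Ki comes from sigmoidal curve fits of triplicate measurements in a single experiment, or is averaged over repeated experiments each run in triplicate.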

Compound	Ratio Ki (Homo sapiens [1])	Ratio Ki (Homo sapiens [2])	Ratio Ki (Homo sapiens [3])	Ratio Ki (Homo sapiens [4])	inhibition [5] [%]
COc1cc(OC)c2c(c1)OC[C@@]1(C)NCC[C@@H]21 (racemic)	> 20	> 20	> 20	> 20	–
CC[C@H]1c2cc(C)ccc2OC[C@@]1(C)N (racemic)	–	–	–	–	< 50
